Assays:
Mus musculus [1] = species: Mus musculus; assay: Weight change observed on day 8 in mice bearing lymphoid leukemia, treatment schedule is 1-5 qd.; assay type: functional
Method in brief: (§1)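 C3D2F1/J mice (C3H/HEJ female × DBA/2J male), groups of six, average weight 25 g, were inoculated ip with 1 × 10^6 L1210 cells. Ip treatment began 24 h after inoculation, daily on days 1-5 or 1-9, over a wide dose range. Mice were observed daily until death or 45 days. Body-weight change was recorded, and ILS was calculated as (T/C − 1) × 100.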

Mus musculus [2] = species: Mus musculus; assay: Dose producing greatest increase in life span of mice bearing lymphoid leukemia, treatment schedule is 1-5 qd.; assay type: functional
Method in brief: (§2)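 C3D2F1/J mice (C3H/HEJ female × DBA/2J male), groups of six, av wt 25 g, inoculated ip with 1 × 10^6 L1210 cells. Daily ip treatment (qd 1-5 or qd 1-9) started 24 h after inoculation, over a wide dose range. Mice observed daily until death or 45 days. ILS = (T/C − 1) × 100. Active range is doses giving ILS ≥25%; optimum dose gives the greatest ILS.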

L1210 [3] = assay: In vitro cytotoxicity with cleavage by phosphodiesterase-I concentration for 50% loss of viability was determined at 72 hours.; assay type: functional; settings: Mus musculus, L1210, 72 h; read-out: ED50 (the source's name)
L1210 [4] = assay: Percent hydrolysis by phosphodiesterase I at 24-h incubation after 30-minutes incubation.; assay type: functional, Mus musculus
Mus musculus [5] = species: Mus musculus; assay: Percent increase in life span in mice bearing lymphoid leukemia, treatment schedule is 1-5 qd.; assay type: functional; method in brief: as §2
Mus musculus [6] = species: Mus musculus; assay: Number of animals survived after 30-days in mice bearing lymphoid leukemia, treatment schedule is 1-5 qd.; assay type: functional; method in brief: as §2
Mus musculus [7] = assay: In Vivo Antitumor activity against intraperitoneally inoculated L1210 Lymphoid leukemic mice. Percent increase in life span. Treatment schedule is 1-9 qd.; assay type: functional; method in brief: as §2
Mus musculus [8] = assay: In Vivo Antitumor activity against intraperitoneally inoculated L1210 Lymphoid leukemic mice. Number of animals survived after 30-days. Treatment schedule is 1-9 qd.; assay type: functional; method in brief: as §2
Mus musculus [9] = assay: In vivo antitumor activity against intraperitoneally inoculated L1210 Lymphoid leukemic mice (Dose producing greatest increase in life span, treatment schedule is 1- 9 qd); assay type: functional; method in brief: as §2
Mus musculus [10] = assay: Dose producing greatest increase in life span >/=25% in mice bearing lymphoid leukemia, treatment schedule is 1-9 qd; 40-80 [mg(umol)/kg] /day; assay type: functional; method in brief: as §2
Mus musculus [11] = assay: In vivo antitumor activity against intraperitoneally inoculated L1210 lymphoid leukemic mice (Weight change observed on day 8.Treatment schedule is 1-9 qd); assay type: functional; method in brief: as §1
Mus musculus [12] = assay: Dose producing greatest increase in life span >/=25% in mice bearing lymphoid leukemia, treatment schedule is 1-5 qd; 20-80 [mg(umol)/kg] /day; assay type: functional; method in brief: as §2
Mus musculus [13] = assay: Dose producing greatest increase in life span >/=25% in mice bearing lymphoid leukemia, treatment schedule is 1-5 qd; 40-60 [mg(umol)/kg] /day; assay type: functional; method in brief: as §2
Mus musculus [14] = assay: Dose producing greatest increase in life span >/=25% in mice bearing lymphoid leukemia, treatment schedule is 1-5 qd; 20-60 [mg(umol)/kg] /day; assay type: functional; method in brief: as §2
Mus musculus [15] = assay: Dose producing greatest increase in life span >/=25% in mice bearing lymphoid leukemia, treatment schedule is 1-9 qd; 5-20 [mg(umol)/kg] /day; assay type: functional; method in brief: as §2
Mus musculus [16] = species: Mus musculus; assay: Percent increase in life span in mice bearing lymphoid leukemia, treatment schedule is 1-9 qd.; assay type: functional; method in brief: as §2
Mus musculus [17] = assay: Dose producing greatest increase in life span >/=25% in mice bearing lymphoid leukemia, treatment schedule is 1-5 qd; 5-80 [mg(umol)/kg] /day; assay type: functional; method in brief: as §2
Mus musculus [18] = species: Mus musculus; assay: Number of animals survived after 30-days in mice bearing lymphoid leukemia, treatment schedule is 1-9 qd.; assay type: functional; method in brief: as §2

Row | Compound | Weight change (Mus musculus [1]) [g mouse-1 on day 8] | Optimal dose (Mus musculus [2]) [mg/kg/day] | EC50 (L1210 [3]) [nM] | Hydrolysis (L1210 [4]) [%] | ILS (Mus musculus [5]) [%] | 30 day survivors (Mus musculus [6]) | further results
1 | CCCCCCCCCCCCCCCCOP(=O)(O)OC[C@H]1O[C@@H](n2ccc(N)nc2=O)[C@@H](O)[C@@H]1O | -4.75 | 20 | 16500 | 0 | -22 |  | No. of survivors (Mus musculus [6]): 0
2 | Nc1ccn([C@@H]2O[C@H](COP(=O)(O)OCCC34CC5CC(CC(C5)C3)C4)[C@@H](O)[C@@H]2O)c(=O)n1 | 0.87 | 40 | 310 | 25 | 18 | 0 | 
3 | C[C@]12C[C@H](O)[C@H]3[C@@H](CCC4=CC(=O)CC[C@@]43C)[C@@H]1CC[C@@H]2C(=O)COP(=O)(O)O.Nc1ccn([C@@H]2O[C@H](COP(=O)(O)O)[C@@H](O)[C@@H]2O)c(=O)n1 |  |  | 80 |  |  |  | 
4 | Nc1ccn([C@@H]2O[C@H](COP(=O)(O)O)[C@@H](O)[C@H]2O)c(=O)n1 |  |  | 50 |  |  |  | 
5 | Nc1ccn(C2O[C@H](COP(=O)(O)OP(=O)(O)OCC3CCCCC3)[C@@H](O)[C@@H]2O)c(=O)n1 (stereo partly drawn) |  |  | 5600 | 80 |  |  | 
6 | CC12CCC(=O)C=C1CCC1C2C(O)CC2(C)C1CC[C@@H]2C(=O)COP(=O)(O)OP(=O)(O)OC[C@H]1OC(n2ccc(N)nc2=O)[C@@H](O)[C@@H]1O (stereo partly drawn) | -0.45 | 60 | 90 | 100 | 95 | 0 | ILS (Mus musculus [7]): 152%; 30 day survivors (Mus musculus [8]): 2; Optimal dose (Mus musculus [9]): 80 mg/kg/day; Active dose range (Mus musculus [10]): 40 mg/kg/day; Weight change (Mus musculus [11]): -1.95 g mouse-1 on day 8; Active dose range (Mus musculus [12]): 20 mg/kg/day
7 | CC12CCC(=O)C=C1CCC1C2CCC2(C)C1CC[C@@H]2C(=O)COP(=O)(O)OP(=O)(O)OC[C@H]1OC(n2ccc(N)nc2=O)[C@@H](O)[C@@H]1O (stereo partly drawn) | -3.73 | 20 | 160 | 100 | 22 | 0 | 
8 | Nc1ccn(C2O[C@H](COP(=O)(O)OCC3CCCCC3)[C@@H](O)[C@@H]2O)c(=O)n1 (stereo partly drawn) | -0.67 | 40 | 7000 | 0 | -5 | 0 | 
9 | CC12CCC(=O)C=C1CCC1C2C(=O)CC2(C)C1CC[C@]2(O)C(=O)COP(=O)(O)OP(=O)(O)OC[C@H]1OC(n2ccc(N)nc2=O)[C@@H](O)[C@@H]1O (stereo partly drawn) | -0.78 | 40 | 80 | 100 | 36 | 0 | Active dose range (Mus musculus [13]): 40 mg/kg/day
10 | CC12CC(O)C3C4C=CC(=O)C=C4CCC3C1CC[C@]2(O)C(=O)COP(=O)(O)OP(=O)(O)OC[C@H]1OC(n2ccc(N)nc2=O)[C@@H](O)[C@@H]1O (stereo partly drawn) |  |  |  |  | 116 |  | 
11 | CC12CCC(=O)C=C1CCC1C2C(O)CC2(C)C1CC[C@]2(O)C(=O)COP(=O)(O)OP(=O)(O)OC[C@H]1OC(n2ccc(N)nc2=O)[C@@H](O)[C@@H]1O (stereo partly drawn) |  |  |  |  | 86 |  | 
12 | CC12CCC(=O)C=C1CCC1C2CCC2(C)C1CC[C@]2(O)C(=O)COP(=O)(O)OP(=O)(O)OC[C@H]1OC(n2ccc(N)nc2=O)[C@@H](O)[C@@H]1O (stereo partly drawn) | -2.15 | 60 | 20 | 100 | 33 | 0 | Active dose range (Mus musculus [14]): 20 mg/kg/day
13 | CCCCCCCCCCCCCCCCOP(=O)(O)OP(=O)(O)OC[C@H]1OC(n2ccc(N)nc2=O)[C@@H](O)[C@@H]1O (stereo partly drawn) | 2.92 | 40 | 4300 | 80 | 38 | 0 | Active dose range (Mus musculus [14]): 20 mg/kg/day
14 | Nc1ccn(C2O[C@H](COP(=O)(O)OCCCl)[C@@H](O)[C@@H]2O)c(=O)n1 (stereo partly drawn) |  |  | 3130 | 2 |  |  | 
15 | Nc1ccn(C2O[C@H](COP(=O)(O)OCC34CC5CC(CC(C5)C3)C4)[C@@H](O)[C@@H]2O)c(=O)n1 (stereo partly drawn) |  |  | 1250 | 9 |  |  | 
16 | Nc1ccn([C@@H]2O[C@H](CO)[C@@H](O)[C@@H]2O)c(=O)n1 [CYTARABINE] | -2.66 | 9.2 | 190 |  | 63 | 1 | Active dose range (Mus musculus [15]): 5 mg/kg/day; ILS (Mus musculus [16]): 138%; Active dose range (Mus musculus [17]): 5 mg/kg/day; Optimal dose (Mus musculus [9]): 9.2 mg/kg/day; Weight change (Mus musculus [11]): -4.56 g mouse-1 on day 8; 30 day survivors (Mus musculus [18]): 1

Source: ChEMBL document CHEMBL1122886, “Nucleoside conjugates. 6. Synthesis and comparison of antitumor activity of 1-beta-D-arabinofuranosylcytosine conjugates of corticosteroids and selected lipophilic alcohols” (1985)
